From ChEMBL document CHEMBL1250434, “A novel achiral seco-cyclopropylpyrido[e]indolone (CPyI) analog of CC-1065 and the duocarmycins: synthesis, DNA interactions, in vivo anticancer and anti-parasitic evaluation” (Bioorg Med Chem, 2010) come the findings set out here.

This experiment in a line: Cytotoxicity against mouse B16F0 cells after 3 days by MTT assay. The class given is functional, cell-based. The settings on record: B16F0, 72 h. The essentials: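 Murine tumour cells under continuous drug exposure for 3 days. Growth inhibition measured by MTT assay. IC50 is the concentration inhibiting growth by 50%.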
(Tetrazolium assays rely on reduction of a dye to a coloured formazan, in cell work by metabolically active cells.)

pIC50: −log10 of the molar value.

The term pIC50 denotes the IC50 on a negative log10 scale, so that one unit is a factor of ten. Take `COc1cc2cc(C(=O)N3CC(CCl)c4c3cc(O)c3ccccc43)[nH]c2c(OC)c1OC` (stereo unspecified): the pIC50 was 7.11.
